From PubChem
The list is not random: actives were taken first. Their share in the collection is about 1.2%.
proCasp3 act: activators of human procaspase-3. AID 463141. P42574. recombinant procaspase-3 D3A, Ac-DEVD-pNA absorbance 405 nm. 330,000 compounds, 0.11% hits. activation, % at 8.5 µM;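 active = activation above the mean of all tested compounds plus 3 SD, cut at about 21% in these data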
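Assay system – Procaspase-3 D3A mutant · Benchmarks – DMSO low control, extra-enzyme high control · Technique – 405 nm absorbance of p-nitroaniline, reads at 0 and 120 min · Doses – 8.5 µM nominal · Measure – % activation between DMSO and enzyme-spiked controls · Also added – Ac-DEVD-pNA chromogenic peptide substrate · Schedule – 1 h compound preincubation, 2 h substrate hydrolysis at 25 °C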
proCasp7 act: counter-screen for procaspase-3 activators: activators of human procaspase-7; P55210; recombinant procaspase-7, Ac-DEVD-pNA absorbance 405 nm; D23A/D198A/D206A triple mutant, cannot self-cleave; scale: DMSO 0, 5 µM enzyme 100; activation, % at 8.5 µM; 330,000 compounds, 0.093% hits; AID 463210;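 active = percent activation above the screen-wide mean plus 3 SD, cut at about 25% in these data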
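System: Uncleavable procaspase-7 mutant enzyme; Amount: 2 µM procaspase-7 mutant as dispensed; Schedule: 1 h compound preincubation, 2 h substrate cleavage, 25 °C; Measured by: 405 nm absorbance of p-nitroaniline; Evaluation: percent activation from buffer-corrected 0–120 min absorbance change; Control set: low DMSO alone, high DMSO plus 5 µM PC-7.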
ASAP1 inh: ASAP1 ArfGAP inhibition | AID 624377 | inhibition, % at 16.5 µM | 360,000 compounds, 0.19% hits | ASAP1-stimulated ARF1 GTP hydrolysis, GDP FP detection; in the data active = inhibition above about 25%
Target sequence (Q9ULH1 325-724 limits assumed): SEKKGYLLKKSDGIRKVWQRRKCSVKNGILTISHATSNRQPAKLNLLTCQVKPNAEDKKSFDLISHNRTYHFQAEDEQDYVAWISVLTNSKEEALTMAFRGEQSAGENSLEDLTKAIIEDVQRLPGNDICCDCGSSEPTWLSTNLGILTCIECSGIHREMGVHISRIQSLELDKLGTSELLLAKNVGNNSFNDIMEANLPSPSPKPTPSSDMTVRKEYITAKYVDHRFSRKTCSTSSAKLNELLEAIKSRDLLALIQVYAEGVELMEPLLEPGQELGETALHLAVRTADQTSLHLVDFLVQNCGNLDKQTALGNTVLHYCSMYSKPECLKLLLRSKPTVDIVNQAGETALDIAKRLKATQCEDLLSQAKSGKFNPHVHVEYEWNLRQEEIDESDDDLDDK
Yeast superoxide: lowers age-related superoxide in aged yeast cells; S. cerevisiae aged cells, superoxide DHE fluorescence; hits give low values; superoxide response (% of plate mean), % at 10 µM; 330,000 compounds, 0.18% hits; AID 2690;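 active = superoxide response under a set limit, about three screen SD below normal, cut at about 65% in these data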;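 note: yeast aged for seven days with compound at 30 °C before DHE staining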
ARFGAP1 inh: inhibitors of rat ARFGAP1. inhibition, % at 16.5 µM. Arfgap1-stimulated ARF1 GTP hydrolysis, GDP FP detection. AID 651572. 360,000 compounds, 0.26% hits;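 active = inhibition above a per-plate limit, mean inhibition of low control wells plus 3 SD, cut at about 25% in these data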
Target sequence (Q62848 1-136 limits assumed): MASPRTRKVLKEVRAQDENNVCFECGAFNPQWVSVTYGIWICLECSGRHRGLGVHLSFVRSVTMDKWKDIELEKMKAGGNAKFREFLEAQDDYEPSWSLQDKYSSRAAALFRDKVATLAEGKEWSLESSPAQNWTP
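Repeats: one replicate per compound; assay system: rat Arfgap1 catalytic domain, aa 1-136; times: enzyme reaction 120 min at 25 °C after 20 min preincubation; detection: FP of antibody-bound GDP Alexa 633 tracer, ex 620/em 688 nm; benchmarks: high control wells lacking Arfgap1, low control full reaction with DMSO; reagent: human ARF1(Δ1-17)-GTP substrate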
LANA-H2B inh: blocks KSHV LANA binding to histone H2A/H2B. 320,000 compounds, 0.6% hits. Q9QR71. inhibition, % (test concentration not listed). cell-free LANA-H2A/H2B peptide, fluorescence polarization; in the data active = inhibition mostly above about 10%, no sharp cut-off; inactive = mostly below about 6.7%
Hits are given with their value.

For CCOC(=O)Cn1c(C)cc(=O)c2cccc(C)c21 the results were proCasp3 act inactive, proCasp7 act inactive, ASAP1 inh inactive, Yeast superoxide inactive, ARFGAP1 inh inactive and LANA-H2B inh inactive.
`CC(C)CSC1=NSC2=NC(=O)/C(=C\c3coc4ccccc4c3=O)C(=N)N12` gave proCasp3 act inactive, proCasp7 act inactive, ASAP1 inh inactive, Yeast superoxide inactive, ARFGAP1 inh inactive and LANA-H2B inh 60.3.
O=[N+]([O-])/C(C(=C(Cl)Cl)N1CCOCC1)=C1\NCCO1 was read as proCasp3 act inactive, proCasp7 act inactive, ASAP1 inh inactive, Yeast superoxide inactive, ARFGAP1 inh inactive and LANA-H2B inh inactive.
`O=C1CCCN1c1cc(Cl)cc(Cl)c1` gave proCasp3 act inactive, proCasp7 act inactive, ASAP1 inh inactive, Yeast superoxide inactive, ARFGAP1 inh inactive and LANA-H2B inh inactive.
`O=C(Cc1cccs1)N=Nc1c(O)[nH]c2ccccc12` gave proCasp3 act inactive, proCasp7 act inactive, ASAP1 inh inactive, Yeast superoxide inactive, ARFGAP1 inh inactive and LANA-H2B inh inactive.
For CCC1(c2ccc(OC)cc2)NC(=O)N(CC(=O)c2ccc3c(c2)OCCO3)C1=O (stereo not drawn) the results were proCasp3 act inactive, proCasp7 act inactive, ASAP1 inh inactive, Yeast superoxide inactive, ARFGAP1 inh inactive and LANA-H2B inh inactive.
`Cc1nn(-c2ccc(Cl)cc2)c2[nH]c(=O)c(CNCc3ccc4c(c3)OCO4)cc12` gave proCasp3 act inactive, proCasp7 act inactive, ASAP1 inh inactive, Yeast superoxide inactive, ARFGAP1 inh inactive and LANA-H2B inh 24.5.
For Nc1nc2c(ncn2[C@@H]2O[C@H](C(=O)NCC(c3ccccc3)c3ccccc3)[C@@H](O)[C@H]2O)c(=O)[nH]1 the results were ASAP1 inh inactive and ARFGAP1 inh inactive.
CCN(CC)c1ccc2c(c1)CCCN2 was read as proCasp3 act inactive, proCasp7 act inactive, Yeast superoxide inactive and LANA-H2B inh 20.3.
`Cc1ccc(N2C(N)=C(C#N)C3(C(=O)N(C)c4ccccc43)C3=C2CC(C)(C)CC3=O)cc1Cl` (stereo not drawn) gave proCasp3 act inactive, proCasp7 act inactive, ASAP1 inh inactive, Yeast superoxide inactive, ARFGAP1 inh inactive and LANA-H2B inh inactive.
`COCCCNc1c2c3c(cccc3[nH]c1=O)C(=O)c1ccccc1-2` gave proCasp3 act inactive, proCasp7 act inactive, ASAP1 inh inactive, Yeast superoxide inactive, ARFGAP1 inh inactive and LANA-H2B inh 123.5.
Brc1ccc(-c2csc(N3CCC(c4ccccc4)C3)n2)cc1 (stereo not drawn) was read as proCasp3 act 34.5, proCasp7 act inactive, ASAP1 inh inactive, Yeast superoxide inactive, ARFGAP1 inh inactive and LANA-H2B inh inactive.
For CCOC(=O)c1cnc2ccccc2c1NCCO the results were proCasp3 act inactive, proCasp7 act inactive, ASAP1 inh inactive, Yeast superoxide inactive, ARFGAP1 inh inactive and LANA-H2B inh 16.0.
`CC(C)N(CCn1c(SCC(=O)Nc2cccnc2Cl)nc2ccccc2c1=O)C(C)C` gave proCasp3 act inactive, proCasp7 act inactive, ASAP1 inh inactive, Yeast superoxide inactive, ARFGAP1 inh inactive and LANA-H2B inh 9.9.
Screening C=CCn1c(=S)[nH]c2ccccc2c1=O returned proCasp3 act inactive, proCasp7 act inactive, ASAP1 inh inactive, Yeast superoxide inactive, ARFGAP1 inh inactive and LANA-H2B inh 16.4.
CC(=O)N1CCN(C(=O)c2c(-c3ccccc3)noc2C)CC1 was read as proCasp3 act inactive, proCasp7 act inactive, ASAP1 inh inactive, Yeast superoxide inactive, ARFGAP1 inh inactive and LANA-H2B inh 22.3.
`Cc1cccnc1Nc1nc(-c2ccccn2)cs1` gave proCasp3 act inactive, proCasp7 act inactive, ASAP1 inh inactive, Yeast superoxide inactive, ARFGAP1 inh inactive and LANA-H2B inh inactive.
`CCOC(=O)c1ccccc1NC(=O)COC(=O)c1cc([N+](=O)[O-])ccc1N1CCOCC1` gave proCasp3 act inactive, proCasp7 act inactive, ASAP1 inh inactive, Yeast superoxide inactive, ARFGAP1 inh inactive and LANA-H2B inh inactive.
`Cc1cccn2c(=O)c3cc(C(=O)NC4CCCC4)c(=N)n(CCc4ccccc4)c3nc12` gave proCasp3 act inactive, proCasp7 act inactive, ASAP1 inh inactive, Yeast superoxide inactive, ARFGAP1 inh inactive and LANA-H2B inh 14.3.
`CCN(CCn1cccn1)C(=O)c1cc(COc2cc(C)ccc2C)on1` gave ASAP1 inh inactive, Yeast superoxide inactive, ARFGAP1 inh inactive and LANA-H2B inh 36.5.
`COc1ccccc1NC(=O)Cn1c(C)cc(=O)c2cccc(OC)c21` gave proCasp3 act inactive, proCasp7 act inactive, ASAP1 inh inactive, Yeast superoxide inactive, ARFGAP1 inh inactive and LANA-H2B inh 24.6.
O=C(Nc1cccc(NC(=O)c2c(F)cccc2F)n1)c1c(F)cccc1F was read as proCasp3 act inactive, proCasp7 act inactive, ASAP1 inh inactive, Yeast superoxide inactive, ARFGAP1 inh 24.8 and LANA-H2B inh inactive.
CCOc1ccc2nc(NC(=O)CSc3nc4c(c(=O)n(C)c(=O)n4C)n3C(C)C)sc2c1 was read as proCasp3 act inactive, proCasp7 act inactive, ASAP1 inh inactive, Yeast superoxide inactive, ARFGAP1 inh inactive and LANA-H2B inh inactive.
`CCn1c2ccccc2c2cc(NC(=O)N3CCCCC3)ccc21` gave ASAP1 inh inactive and ARFGAP1 inh inactive.
For CCc1nc2ccc(C(=O)NCCN3CCOCC3)cn2c1N(C)Cc1ccc(OC)cc1 the results were ASAP1 inh inactive and ARFGAP1 inh inactive.
Screening O=C1Nc2ccccc2C1Cc1ccccn1 (stereo not drawn) returned proCasp3 act inactive, proCasp7 act inactive, ASAP1 inh inactive, Yeast superoxide inactive, ARFGAP1 inh inactive and LANA-H2B inh inactive.
Screening O=C(NCc1ccccc1)[C@@H]1CCCN1C(=O)[C@H]1CCCN1C(=O)c1cc(F)cc(F)c1 returned ASAP1 inh inactive and ARFGAP1 inh inactive.
For CCN(C[C@H]1N[C@@](Cc2ccccc2)(C(=O)OC)[C@H]2C(=O)N(C)C(=O)[C@@H]12)C(=O)NC(C)C the results were proCasp3 act inactive, proCasp7 act inactive, ASAP1 inh inactive, Yeast superoxide inactive, ARFGAP1 inh inactive and LANA-H2B inh active.
`Cn1c(SCC(=O)c2ccccc2)nc2cccnc21` gave proCasp3 act inactive, proCasp7 act inactive, ASAP1 inh inactive, Yeast superoxide inactive, ARFGAP1 inh inactive and LANA-H2B inh 97.7.
`COC(=O)C1=C(C)N(Cc2ccc(C(F)(F)F)cc2)C(=NCc2ccccc2C(F)(F)F)NC1c1ccccc1C(F)(F)F` (stereo not drawn) gave ASAP1 inh inactive and ARFGAP1 inh inactive.
For COc1ccc(C(=O)Nc2sc(C)c(C)c2CN2CC(C)OC(C)C2)cc1 (stereo not drawn) the results were proCasp3 act inactive, proCasp7 act inactive, ASAP1 inh inactive, Yeast superoxide inactive, ARFGAP1 inh inactive and LANA-H2B inh inactive.
